Experimental data published in ChEMBL document CHEMBL1157291, “Discovery of bacterial fatty acid synthase inhibitors from a Phoma species as antimicrobial agents using a new antisense-based strategy” (J Nat Prod, 2006).
Values after ≈ are worked out from the molar mass of the structure shown.

What was measured:
Staphylococcus aureus [1] = test: Antimicrobial activity against methicillin-resistant Staphylococcus aureus COL after 20 hrs; format: functional
Outline: (§1)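 MIC determination: cells inoculated at 10^5 CFU/mL, incubated at 37 °C for 20 h with 2-fold serial dilutions of compound in growth medium; MIC taken as lowest concentration inhibiting growth.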

Enterococcus faecalis = test: Antimicrobial activity against vancomycin-sensitive Enterococcus faecalis CL8516 after 20 hrs; format: functional
Outline: (§2)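 Broth MIC: cells at 10^5 CFU/mL were incubated at 37 °C for 20 h with 2-fold serial dilutions of compound in growth medium. The MIC was taken as the lowest concentration inhibiting growth.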

Enterococcus faecium = test: Antimicrobial activity against vancomycin-resistant Enterococcus faecium CL5791 after 20 hrs; format: functional; outline: as §1
Escherichia coli [2] = test: Antimicrobial activity against wild type Escherichia coli after 20 hrs; format: functional; outline: as §2
Escherichia coli [3] = test: Antimicrobial activity against envA transfected Escherichia coli after 20 hrs; format: functional; outline: as §2
Staphylococcus aureus [4] = test: Antimicrobial activity against Staphylococcus aureus RN450 transfected with plasmid SI-1941 bearing antisense to FabF assessed as drug level at which a zone formation after 18 hrs; format: functional
Outline: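 Agar two-plate differential sensitivity assay: S. aureus RN450 carrying fabF antisense plasmid, with a vector-only control strain. Overnight LB cultures with 34 µg/mL chloramphenicol at 37 °C were inoculated 1:1000 (of OD 3.0) into LB agar with 0.2% glucose and 15 µg/mL chloramphenicol, plus 50 mM xylose for the antisense strain only. Samples were added to wells and incubated 18 h at 37 °C. MDC is the lowest 2-fold dilution giving a zone in the sensitive strain with a 5 mm zone differential over the control strain.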

[5] = Inhibition of Staphylococcus aureus FAS2
Outline: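 Partially purified S. aureus protein containing all FAS enzymes (1.26 µg) was preincubated 20 min at room temperature with serial dilutions of compound. Reactions were started with [2-14C]malonyl-CoA (4 µM final), run 90 min at 37 °C, stopped with perchloric acid, and read by scintillation in phospholipid-coated flash plates. IC50 was determined.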

Staphylococcus aureus [6] = test: Antimicrobial activity against Staphylococcus aureus MB2865 after 20 hrs; format: functional; outline: as §1

SMILES	MIC (Staphylococcus aureus [1])	MIC (Enterococcus faecalis)	MIC (Enterococcus faecium)	MIC (Escherichia coli [2])	MIC (Escherichia coli [3])	Activity (Staphylococcus aureus [4])	IC50 [5]	MIC (Staphylococcus aureus [6])
C=C/C(C)=C/[C@@]1(C)SC(=O)C(C)=C1O [THIOLACTOMYCIN]	64 mg/L (≈ 304 µM)	> 250 mg/L	> 250 mg/L	> 250 mg/L	> 250 mg/L	–	–	–
CCCC#CC#CC=C=CCCCCCCC(=O)O [PHOMALLENIC ACID B]	12.5 mg/L (≈ 48.4 µM)	> 100 mg/L	> 100 mg/L	> 100 mg/L	25 mg/L (≈ 96.8 µM)	0.31 µg/mL	3.4 mg/L (≈ 13.2 µM)	7.8 mg/L (≈ 30.2 µM)
CCC(O)C#CC#CC=C=CCCCCC(=O)O (configuration not stated) [PHOMALLENIC ACID A]	250 mg/L (≈ 1010 µM)	> 250 mg/L	> 250 mg/L	> 250 mg/L	31.3 mg/L (≈ 127 µM)	0.63 µg/mL	22 mg/L (≈ 89.3 µM)	250 mg/L (≈ 1010 µM)
CCCC#CC#CC=C=CCCCCCCCC(=O)O [PHOMALLENIC ACID C]	3.9 mg/L (≈ 14.3 µM)	> 100 mg/L	> 100 mg/L	> 100 mg/L	12.5 mg/L (≈ 45.9 µM)	0.15 µg/mL	0.77 mg/L (≈ 2.83 µM)	3.9 mg/L (≈ 14.3 µM)
C/C=C/C/C=C/CCC(=O)[C@H]1O[C@H]1C(N)=O [CERULENIN]	–	–	–	–	–	32 µg/mL	1.5 mg/L (≈ 6.72 µM)	64 mg/L (≈ 287 µM)
